The RNAGym collection of RNA variant scans (doi:10.1126/science.aae0568)
Fewer inactive variants are shown than the library holds.

B1: tRNA (parent)
chain: GUUCCGUUGGCGUAAUGGUAACGCGUCUCCCUCCUAAGGAGAAGACUGCGGGUUCGAGUCCCGUACGGAACG

Variants of: B1
Test: yeast fitness relative to wild type (ratio to wild type); higher = fitter; tRNA-Arg(CCU), competitive growth, 37 C, YPD
In short: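 Changes in genotype frequencies gave Darwinian fitness relative to wild type. Frequencies were read by 100-nucleotide paired-end sequencing of gene amplicons before and after pooled Saccharomyces cerevisiae strains, carrying tRNA-Arg(CCU) gene variants at the native locus, were competed in YPD at 37°C for 24 hours in six replicates. A genotype was kept only with ≥ 100 starting reads, and estimates < 0.5 were set to 0.5.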

Row | Variant | yeast fitness
1 | GUUCCGUUGGCGUAAUGGUAAAGCGUUUCCCUCCUAAGGAGAAGACUGCGGGUUCGUGUCCCGUACGGAACG | ≤ 0.5
2 | GUUCCGUUGGCGUAAUGGUAAAGGGUCUCCCUCCUGAGCAGAAGACUGCGGGUUCGAGUCCCGUAUGGAACG | ≤ 0.5
3 | GUUCCGUUGGCGUAAUGGUAAAGCGUCUACCUCCUAAGGAGAAGACUGCGGGUUCGAGUCCCGUAAGGAACG | 0.513
4 | GUUCCGUUGGCGUAAUGGUAAAGGGUCUCCCUCCUAAGGAGAAGACUGCGGGUUCGAGUCCCGUACCAAACG | ≤ 0.5
5 | GUUCCGUUGGCGUAAUGGUAAAGCGUCUCCCUCCUAAGGAGAAGACUGCGGGUUCGAGUCCCGUACGGUACG | 0.843
6 | GUUCCGUUGGCGUAAUGGUAAAGAGCCUCCCUCCUAAGGAGAAGACUGCGGGUUCGAGUCCCGUACGGAACG | 0.559
7 | GUUCCGUUGGCGUAAUGGUAAAGCGUCUCCCUCCUAAGGAGAAGUCUGCGGGUUCGAGUCCCGUACGGAACG | 0.837
8 | GUUCCGUUGGCGUAAUGGUAAAGCGUCUCCCUCCUAAGGAGUAGACUGCGGGUUCGAGUCCCGUACGGAACG | 0.677
9 | GUUCCGUUGGCGUAAUGGUAAAGCGUCUCCCUCCUAAGGAGGAGACUGCGGGUUCGAGUCCCGUACGGAACG | 0.923
10 | GUUCCGUUGGCGUAAUGGUAAAGCGUCUCCCUCCUAAGGAGCAGACUGCGGGUUCGAGUCCCGUACGGAACG | 0.635
11 | GUUCCGUUGGCGUAAUGGUAAAGCGUGUCCCUCCUAAGGAGAAGACUGCGGGUUCGAGUCCCGUACGUAACG | ≤ 0.5
12 | GUUCCGUUGGCGUAAUGGUAAAGUGUCUCUGUCCUAAGGAGAAGACUGCGGGUUCGAGUCCCGUAUGGAACG | 0.615
13 | GUUCCGUUGGCGUAAUGGUAAAGCGUGUCCCUCCUAAGGAGAAGACUGCGGGUUCGAGUCCCGUUCGGAACG | ≤ 0.5
14 | GUUCCGUUGGCGUAAUGGUAAAGCGUCUCCCUCCUAAGGAGAAGACUGCGGGUUCGAGUCCCGUUCGGAGCG | 0.662
15 | GUUCCGUUGGCGUAAUGGUAAAGCGUCUCCCUCCUAAGGAGAAGCCUGCGGGUUCGAGUCUCGUACGGAACG | 0.604
16 | GUUCCGUUGGCGUAAUGGUAAAGCGUCUCCCUCCUAAGGAGACGACUGCGGGUUCGAGUCCCCUACAGAACG | ≤ 0.5
17 | GUUCCGUUGGCGUAAUGGUAAAGCGUCUCCCUCCUAAGGUGACGACUACGGGUUCGAGUCCCGUACGGUACG | ≤ 0.5
18 | GUUCCGUUGGCGUAAUGGUAAAGGGUCUCCCUCCUAAGGAGAGGACUGCGGGUUCGAGUCCCGUACGGAACG | ≤ 0.5
19 | GUUCCGUUGGCGUAAUGGUAAAGCGUCUCCCUCCUAAGGAGGAGACUGUGGGUUCGAGUCCCGUACGGAACG | ≤ 0.5

Row | Variant | yeast fitness
20 | GUUCCGUUGGCGUAAUGGUAAAGGGUCUCCCUCCUAAGGAGAAGACUGCGGGCUCGAGUCCCGUACGGAACG | ≤ 0.5
21 | GUUCCGUUGGCGUAAUGGUAAAGCGUCUCCCUCCUAAGGAGAGGACUGCGGGUUCGAGUCCCUAACGGAACG | ≤ 0.5
22 | GUUCCGUUGGCGUAAUGGUAAAGCGUCUCCCUCCUAAGGAGAAGACUGCGGGUUCGAGUCCCGUCCGGAACG | 0.836
23 | GUUCCGUUGGCGUAAUGGUAAAGGGUCUCCCUCCUAAGGAGAAGACUGCGGGUUCGAGUGCCGUAGGGAACG | 0.542
24 | GUUCCGUUGGCGUAAUGGUAAAGGGUCUCCCUCCUAAGGAGAUGACUGCGGGUUCGAGUCCAGUACGGAACG | ≤ 0.5
25 | GUUCCGUUGGCGUAAUGGUAAAGGGUCUCCCUCCUAAGGAGAAGACUGCGGGUUCGAGUCCCGUACGGAACG | 0.507
26 | GUUCCGUUGGCGUAAUGGUAAAGUGUCACCCUCCUAGGGAGAAGACUGCGGGUUCGAGUCCCGUACGGAACG | ≤ 0.5
27 | GUUCCGUUGGCGUAAUGGUAAAGCGUCUCCCUCCUAAGGAGAAGACUGCGGGUUCGUGUCCCGUACAGAACG | 0.545
28 | GUUCCGUUGGCGUAAUGGUAAAGCGUCUCCCUCCUAAGGAGAUGACUGCGGGUUCGAGUACCGUACGGAACG | ≤ 0.5
29 | GUUCCGUUGGCGUAAUGGUAAAGCGUAUCCCUCCUUAGCAGAAGACUGCGGGUUCGAGUCCCGUACGGAACG | ≤ 0.5
30 | GUUCCGUUGGCGUAAUGGUAAAGCGUAUCCCUCCUAAGGAGAAGACUGCGGGUUCGAGUCCCGUACGGAACG | 0.718
31 | GUUCCGUUGGCGUAAUGGUAAAGCGUCUACCUCCUAAGGAGAAGACUGCGGGUUCGAGUCUCGUACGGAACG | ≤ 0.5
32 | GUUCCGUUGGCGUAAUGGUAAAGCGUCUCCCUCCUAAGGAGUAGACUGCGGGUUCGAGUCCUGUACGGAACG | 0.549
33 | GUUCCGUUGGCGUAAUGGUAAAGAGCCUCCCUCCCAAGGAGAAGACUGCGGGUUCGAGUCCCGUACGGAACG | ≤ 0.5
34 | GUUCCGUUGGCGUAAUGGUAAAGAGCCUCCCUCCUAAGGAGAAGACUGUGGGUUCGAGUCCCGAACGGAACG | ≤ 0.5
35 | GUUCCGUUGGCGUAAUGGUAAAGGGUCUCCCUCCUAAGGAGAAGACUGCGGAUUCGAGUCCCGUACCAAACG | ≤ 0.5
36 | GUUCCGUUGGCGUAAUGGUAAAGCGUUUCCCUCCUAAGGAGAGGAGUGUGGGUUCGAGUCCCGUACGGCACG | ≤ 0.5
37 | GUUCCGUUGGCGUAAUGGUAAAGCGUCUCCCUCCUAAGGAGUAGACUGCCGGUUCGGGUCCCGUACGGAACG | ≤ 0.5
38 | GUUCCGUUGGCGUAAUGGUAAAGCGUCUCCCUCCUAAGGAGAUGACUGCGGGUUCGAGUCCCGUACGAAACG | ≤ 0.5
